{
  "source": "paper PMC10586269",
  "about": "(ACS Omega, 2023)",
  "key": {"PfHsp90-NTD [1]": {"target": "T1, PfHsp90-NTD (Plasmodium falciparum, UniProt Q8IC05)", "T1 sequence (Q8IC05 1-215)": "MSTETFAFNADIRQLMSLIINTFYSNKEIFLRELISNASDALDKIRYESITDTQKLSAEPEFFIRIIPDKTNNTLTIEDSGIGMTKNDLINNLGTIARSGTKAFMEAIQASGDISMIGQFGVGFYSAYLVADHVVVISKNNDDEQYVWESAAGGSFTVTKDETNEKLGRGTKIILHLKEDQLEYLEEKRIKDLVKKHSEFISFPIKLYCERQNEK", "assay": "Equilibrium binding kinetics by MP-SPR", "in_short": "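PfHsp90-NTD (20 μg/mL) was immobilised by amine coupling on a carboxymethyl dextran gold chip for multiparametric SPR. Running buffer was PBS with 0.005% Tween 20 and 20 mM EDTA, pH 7.4. Test compound (0–2000/5000 nM) was injected at 50 μL/min, with association for 1 min and dissociation for 9 min at room temperature. Signals were subtracted against a protein-free reference channel and buffer blanks.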"}, "PfHsp90-NTD [2]": {"target": "T1, PfHsp90-NTD", "assay": "Competition binding, FITC-geldanamycin fluorescence polarization assay, PfHsp90", "conditions": "read-out: FP inhibition % PfHsp90 [10 μM]", "in_short": "(§1)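 Ni-affinity-purified Hsp90 N-terminal domain (PfHsp90-NTD or human Hsp90β-NTD, expressed in E. coli), 100 nM final, mixed with 5 nM FITC-geldanamycin. FP read at 480 nm excitation and 535 nm emission, converted to percent bound FITC-GDA versus the DMSO control.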"}, "human Hsp90β-NTD": {"target": "human Hsp90β-NTD (Homo sapiens, UniProt P08238)", "sequence (P08238 1-226)": "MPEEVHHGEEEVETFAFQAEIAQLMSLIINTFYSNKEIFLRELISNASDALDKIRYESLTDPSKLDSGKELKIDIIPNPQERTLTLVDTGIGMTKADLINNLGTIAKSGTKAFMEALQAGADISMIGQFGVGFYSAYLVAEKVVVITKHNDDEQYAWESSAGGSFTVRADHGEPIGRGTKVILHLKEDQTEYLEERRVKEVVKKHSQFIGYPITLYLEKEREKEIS", "assay_type": "binding", "conditions": "10 μM compound, FITC-GDA displacement", "in_short": "as §1"}},
  "note": "Marks after values point to notes of the source that are not given here.",
  "data": [
    {"smiles": "COc1ccc2c(c1)[nH]c1c(C)nccc12", "note": "[harmine]", "values": [
      {"measurement": "Kd", "setting": "PfHsp90-NTD [1]; KD, Kd/Ka", "result": "1820 ± 100", "unit": "nM"},
      {"measurement": "Ka", "setting": "PfHsp90-NTD [1]; association", "result": "17.6 ± 14.9 1/Ms (×10^3)"},
      {"measurement": "Kd", "setting": "PfHsp90-NTD [1]; dissociation rate", "result": "3.20 ± 4.8 1/s (×10^–6)"},
      {"measurement": "inhibition at 10 µM", "setting": "PfHsp90-NTD [2]", "result": "7 ± 6", "unit": "%"},
      {"measurement": "FP inhibition% human Hsp90 [10 μM]", "setting": "human Hsp90β-NTD", "result": "no inhibition"}
    ]}
  ]
}
